Data set [1] is described as follows: Protein binding in human plasma. Format: ADME, cell-free. The following applies: read-out: PPB (converted).
In data set [2] the target is T1, 5-hydroxytryptamine receptor 2C (Homo sapiens, UniProt P28335).
T1 sequence (P28335 whole entry): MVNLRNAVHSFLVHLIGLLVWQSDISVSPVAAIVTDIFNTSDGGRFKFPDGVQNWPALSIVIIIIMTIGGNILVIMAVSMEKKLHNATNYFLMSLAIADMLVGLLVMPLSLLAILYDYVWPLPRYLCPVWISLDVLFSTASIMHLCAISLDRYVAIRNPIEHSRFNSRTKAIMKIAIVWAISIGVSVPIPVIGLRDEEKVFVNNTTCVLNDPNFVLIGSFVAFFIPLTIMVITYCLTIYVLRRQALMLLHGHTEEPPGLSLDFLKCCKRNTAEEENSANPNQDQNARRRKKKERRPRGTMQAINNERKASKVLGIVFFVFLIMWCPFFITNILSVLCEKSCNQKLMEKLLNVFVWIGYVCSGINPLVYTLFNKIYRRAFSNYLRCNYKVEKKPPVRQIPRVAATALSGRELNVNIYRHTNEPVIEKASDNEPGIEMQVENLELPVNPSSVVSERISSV
Nature of the data set: Agonist activity at recombinant human 5-HT2C receptor expressed in HEK293E cells assessed as induction of intracellular Ca2+ levels after 90 secs by Fluo-4-dye based FLIPR assay. The data set is classed as functional, cell-based, HEK293. Summed up: (§1)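 HEK293E cells stably expressing human receptor (VNV isoform for 5-HT2C; ~400−795 fmol/mg protein), grown in DMEM with 10% dialyzed FBS and G418. Cells plated at 20 000/well in serum-free DMEM overnight at 37 °C, then loaded 1 h at room temperature with 5 μM Fluo-4 in HBSS/25 mM HEPES. Eleven compound concentrations added on FLIPR, Ca2+ signal read for 90 s. EC50 from a four-parameter logistic fit, at least triplicate.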

Data set [3] is described as follows: Metabolic stability in human liver microsomes assessed as parent compound remaining at […] after 10 mins. The data set is classed as ADME, microsome. The following applies: read-out: Stability. On the technique in general: Liver microsomes are a subcellular fraction often used to study metabolism.
For data set [4], the system named is Rattus norvegicus. Description: Antiobesity activity in ad libitum feeding Sprague-Dawley rat model assessed as reduction in food intake at 30 mg/kg, po administered at 60 mins prior to the onset of the dark cycle followed by incubation for first 8 hrs in light cycle and 12 hrs in dark cycle. Format: functional. Also noted: scale not given: the % may be the effect or the level left. Summed up: (§2)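 Male Sprague Dawley rats (~225 g; n = 6), trained in operant chambers, dosed orally with compound or vehicle (14% PPG, 1% Tween, 85% water) 60 min before dark onset. Food intake was monitored in individual boxes for 20 h (12 h dark plus first 8 h light). Percent reduction was computed from drug-treated versus vehicle-treated total intake.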

Data set [5] is described as follows: Half life in human microsomes. The data set is classed as ADME, Microsome.
Data set [6] can be described thus: Permeability of compound at pH 5.5 by PAMPA. The data set is classed as physicochemical. The following applies: read-out: permeability.
A short description of data set [7]: Half life in rat microsomes. The data set is classed as ADME, Microsome.
Data set [8] relates to Rattus norvegicus. Nature of the data set: Antiobesity activity in ad libitum feeding Sprague-Dawley rat model assessed as reduction in food pellet consumption at 30 mg/kg, po administered at 60 mins prior to the onset of the dark cycle followed by incubation for first 8 hrs in light cycle and 12 hrs in dark cycle. Format: functional. Also noted: scale not given: the % may be the effect or the level left. Summed up: as §2

Data set [9] addresses T2, 5-hydroxytryptamine receptor 2C (Homo sapiens) (UniProt P28335).
T2 sequence (whole entry): T1 sequence (P28335 whole entry)
Nature of the data set: Intrinsic activity at recombinant human 5-HT2C receptor expressed in HEK293E cells assessed as induction of intracellular Ca2+ levels after 90 secs by Fluo-4-dye based FLIPR assay relative to serotonin. Format: functional, cell-based. The following applies: HEK293. Summed up: (§3)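 FLIPR Fluo-4 Ca2+ assay in HEK293E cells stably expressing the human receptor (VNV isoform for 5-HT2C), eleven-point concentration series, 90 s read. Response normalized to 3 μM serotonin on the same plate (defined as IA = 1). Intrinsic activity taken from a four-parameter logistic fit.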

Data set [10] deals with T3, 5-hydroxytryptamine receptor 2B (Homo sapiens, UniProt P41595). Description: Agonist activity at recombinant human 5-HT2B receptor expressed in HEK293E cells assessed as induction of intracellular Ca2+ levels after 90 secs by Fluo-4-dye based FLIPR assay. The data set is classed as cell-based, HEK293. The method in brief: as §1
T3 sequence (P41595 whole entry): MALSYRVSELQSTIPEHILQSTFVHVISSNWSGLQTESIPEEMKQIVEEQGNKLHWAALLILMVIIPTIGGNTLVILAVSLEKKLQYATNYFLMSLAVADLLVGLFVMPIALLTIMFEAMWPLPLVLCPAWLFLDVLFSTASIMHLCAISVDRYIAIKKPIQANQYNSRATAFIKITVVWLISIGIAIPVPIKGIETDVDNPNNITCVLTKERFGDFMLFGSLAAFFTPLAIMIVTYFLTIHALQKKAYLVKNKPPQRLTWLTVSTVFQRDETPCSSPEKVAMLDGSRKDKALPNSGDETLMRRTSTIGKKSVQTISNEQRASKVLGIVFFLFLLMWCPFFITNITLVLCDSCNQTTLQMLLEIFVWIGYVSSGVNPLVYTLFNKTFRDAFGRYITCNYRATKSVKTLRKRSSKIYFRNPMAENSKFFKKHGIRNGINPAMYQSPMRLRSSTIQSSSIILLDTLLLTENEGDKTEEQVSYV
Data set [11] in a line: Drug uptake in Sprague-Dawley rat brain at 30 mg/kg, po measured at 3 hrs post dose by LC/MS-MS analysis. Format: ADME, organism-based. The following applies: read-out: Drug uptake. Summed up: (§4)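 Male rats given 30 mg/kg orally in 0.15% docusate sodium/2% PVP-K/97.85% water. Plasma and brain were sampled at a single time point after dosing. Brain was diluted 1:2 (vol/weight) with water before homogenization (dilution factor 3). Concentrations were measured by LC/MS−MS after acetonitrile protein precipitation. Values are the average of three animals; B/P is the brain to plasma ratio.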

Data set [12] can be described thus: Efflux ratio of permeability across basolateral to apical side in human Caco2 cells. The data set is classed as ADME, cell-based. The following applies: Caco-2.
Data set [13] can be described thus: Protein binding in rat plasma. Format: ADME, cell-free. The following applies: read-out: PPB (converted).
In data set [14] the target is 5-hydroxytryptamine receptor 2A (Homo sapiens, UniProt P28223). Description: Agonist activity at recombinant human 5-HT2A receptor expressed in HEK293E cells assessed as induction of intracellular Ca2+ levels after 90 secs by Fluo-4-dye based FLIPR assay. The data set is classed as cell-based, HEK293. The method in brief: as §1
Chain of 5-hydroxytryptamine receptor 2A (P28223 whole entry): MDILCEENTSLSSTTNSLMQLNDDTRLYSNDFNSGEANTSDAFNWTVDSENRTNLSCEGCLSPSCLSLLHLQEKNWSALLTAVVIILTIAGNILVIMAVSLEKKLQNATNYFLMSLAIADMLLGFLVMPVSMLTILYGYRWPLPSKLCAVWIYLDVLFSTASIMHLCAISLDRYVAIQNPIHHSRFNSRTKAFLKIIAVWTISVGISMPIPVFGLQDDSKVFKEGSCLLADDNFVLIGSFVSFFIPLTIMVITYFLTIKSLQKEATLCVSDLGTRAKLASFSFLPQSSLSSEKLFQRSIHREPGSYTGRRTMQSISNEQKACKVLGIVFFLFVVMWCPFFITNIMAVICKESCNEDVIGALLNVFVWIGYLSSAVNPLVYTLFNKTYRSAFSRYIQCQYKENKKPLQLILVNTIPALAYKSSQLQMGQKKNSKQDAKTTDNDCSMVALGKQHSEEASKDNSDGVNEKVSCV
Data set [15] concerns Rattus norvegicus. Nature of the data set: Antiobesity activity in ad libitum feeding Sprague-Dawley rat model assessed as reduction in food intake at 30 mg/kg, po administered at 60 mins prior to the onset of the dark cycle followed by incubation for first 8 hrs in light cycle and 12 hrs in dark cycle in presence of 5-HT2C anatgonist SB-243213. Format: functional. Also noted: scale not given: the % may be the effect or the level left.

Data set [16] in a line: Ratio of drug uptake in Sprague-Dawley rat brain to plasma at 30 mg/kg, po measured at 3 hrs post dose by LC/MS-MS analysis. Format: ADME, organism-based. The following applies: read-out: BPR. Summed up:
as §4

Data set [17] in a line: Permeability across basolateral to apical side in human Caco2 cells. Format: ADME, cell-based. The following applies: Caco-2, read-out: permeability. In general terms: Caco-2 monolayers are a common model of the intestinal barrier.
For data set [18], the target named is T3, 5-hydroxytryptamine receptor 2B. Nature of the data set: Intrinsic activity at recombinant human 5-HT2B receptor expressed in HEK293E cells assessed as induction of intracellular Ca2+ levels after 90 secs by Fluo-4-dye based FLIPR assay relative to serotonin. The following applies: HEK293. The data set is classed as functional, cell-based. Summed up:
as §3

Data set [19] relates to Rattus norvegicus. Description: Toxicity in ad libitum feeding Sprague-Dawley rat model assessed as effect on locomotor activity at 3 to 30 mg/kg, po administered at 60 mins prior to the onset of the dark cycle followed by incubation for first 8 hrs in light cycle and 12 hrs in dark cycle. Format: organism-based. The following applies: in vivo.
Data set [20] can be described thus: Permeability of compound at pH 7.4 by PAMPA. Format: physicochemical. The following applies: read-out: permeability. On the technique in general: The PAMPA barrier holds no transporters, so it reflects passive diffusion.
The subject of data set [21] is Rattus norvegicus. Description: Antiobesity activity in ad libitum feeding Sprague-Dawley rat model assessed as reduction in food pellet consumption administered po at 60 mins prior to the onset of the dark cycle followed by incubation for first 8 hrs in light cycle and 12 hrs in dark cycle. Format: functional, organism-based. The method in brief:
as §2

Data set [22] relates to Rattus norvegicus. Description: Antiobesity activity in ad libitum feeding Sprague-Dawley rat model assessed as reduction in food pellet consumption at 3 to 10 mg/kg, po administered at 60 mins prior to the onset of the dark cycle measured at first 4 hrs post last dose. The data set is classed as functional, organism-based. The method in brief: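 Male Sprague Dawley rats (n = 6) dosed orally 60 min before dark onset with 3 or 10 mg/kg, in vehicle of 14% PPG, 1% Tween, 85% water. Food pellet consumption was recorded in operant boxes and compared with vehicle over the first 4 h.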

A short description of data set [23]: Plasma concentration in Sprague-Dawley rat at 30 mg/kg, po measured at 3 hrs post dose by LC/MS-MS analysis. The data set is classed as ADME, organism-based. Summed up: as §4
A short description of data set [24]: Permeability across apical to basolateral side in human Caco2 cells. The data set is classed as ADME, cell-based. The following applies: Caco-2, read-out: permeability.
Data set [25] concerns Rattus norvegicus. Nature of the data set: Toxicity in ad libitum feeding Sprague-Dawley rat model assessed as reduction in water intake at 3 to 30 mg/kg, po administered at 60 mins prior to the onset of the dark cycle followed by incubation for first 8 hrs in light cycle and 12 hrs in dark cycle. The data set is classed as organism-based. The following applies: in vivo.
For data set [26], the system named is Rattus norvegicus. Nature of the data set: Antiobesity activity in ad libitum feeding Sprague-Dawley rat model assessed as reduction in food intake at 10 mg/kg, po administered at 60 mins prior to the onset of the dark cycle followed by incubation for first 8 hrs in light cycle and 12 hrs in dark cycle. Format: functional. Also on record: scale not given: the % may be the effect or the level left. Summed up: as §2

The subject of data set [27] is Rattus norvegicus. Nature of the data set: Antiobesity activity in ad libitum feeding Sprague-Dawley rat model assessed as reduction in food pellet consumption at 10 mg/kg, po administered at 60 mins prior to the onset of the dark cycle followed by incubation for first 8 hrs in light cycle and 12 hrs in dark cycle. Also on record: scale not given: the % may be the effect or the level left. Format: functional. Summed up: as §2

The values below come from ChEMBL document CHEMBL4011636, “Utilization of an Active Site Mutant Receptor for the Identification of Potent and Selective Atypical 5-HT2C Receptor Agonists” (J Med Chem, 2017).

As a reminder, the EC50 is the midpoint of the concentration-response curve. The half-life is the time needed for the level to fall by half in the phase considered. As usually defined, the efflux ratio is the permeability from basolateral to apical divided by that in the opposite direction, in the common usage.

Each structure is given as a SMILES string. Activity calls are given as the source filed them.

Turning to `CCn1nc(-c2cccc3cccnc23)cc1-c1ccc(N)nn1`, the fraction unbound in data set [1] was 0.062; in data set [13], 0.079. In addition, the concentration for a half-maximal effect (EC50) amounted to 5 nM in data set [2], 48 nM in [10] and 635 nM in data set [14]. Moreover, the remaining at 10 min in data set [3] worked out at 61%. Moreover, the Activity was 38% with Rattus norvegicus [4]; 24% in the data set on Rattus norvegicus [8]; 12% with Rattus norvegicus [15]; “Non-Toxic” with Rattus norvegicus [19]; “Dose-dependent effect” in the data set on Rattus norvegicus [21]; “Non-Toxic” in the data set with Rattus norvegicus [25]. The half-life in [5] stood at 16 min; in data set [7], 25 min. Besides, the values for the Papp in data set [6] and in [20] were 72.7 ×10⁻⁶ cm/s and 88.9 ×10⁻⁶ cm/s, respectively. Besides, the Intrinsic activity in data set [9] turned out to be 0.8; in [18], 0.2. The concentration at 3 h in [11] amounted to 3.92 µM; in data set [23], 7.54 µM. In addition, the efflux ratio in data set [12] was determined as 0.7. Also, in [16], the Kp at 3 h came to 0.9. Also, the Papp B→A in [17] was found to be 52.8 ×10⁻⁶ cm/s. The outcome in the data set on Rattus norvegicus [22] was Active. Further, in data set [24], the Papp A→B worked out at 77.7 ×10⁻⁶ cm/s.

For the compound `Cc1cc2c(cc1C(F)(F)F)N(C(=O)Nc1ccc(Oc3cccnc3C)nc1)CC2` [SB-243213], the Activity in the data set with Rattus norvegicus [26] came out at 15%.

`Cc1c(C(=O)NN2CCCCC2)nn(-c2ccc(Cl)cc2Cl)c1-c1ccc(Cl)cc1` [RIMONABANT]: the Activity in the data set on Rattus norvegicus [27] is recorded as 27%.
